The values below come from ChEMBL document CHEMBL1641511, “Microwave-assisted synthesis of quinoline, isoquinoline, quinoxaline and quinazoline derivatives as CB2 receptor agonists” (Bioorg Med Chem, 2011).

Each structure is given as a SMILES string. The source made the active and inactive calls. The rule behind the calls is not given here.

The target in test [1] is Cannabinoid receptor 1 (Rattus norvegicus) (UniProt P20272). The experiment in a line: Antagonist activity at rat cannabinoid CB1 receptor in Wistar rat cerebellar membranes at 10 uM by [35S]GTPgammaS binding assay. In kind it is functional, cell membranes. Particulars: Cerebellum, Membrane. An outline of the steps:
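Uses non-recombinant rat cerebellar membrane fractions as the CB1 source, with [35S]GTPγS binding. Ligand screened at 10 µM for its ability to antagonize the agonist response to 10 nM HU-210.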
(GTPγS is a poorly hydrolysed GTP analogue; its binding reports G protein activation.)

Test [2] deals with Cannabinoid receptor 2 (Homo sapiens) (UniProt P34972). Nature of the test: Agonist activity at human recombinant cannabinoid CB2 receptor expressed in CHO cells at 10 uM by [35S]GTPgammaS binding assay. In kind it is functional, cell-based. An outline of the steps: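 Single-point screen for G-protein activation at hCB2 with [35S]GTPγS binding, ligand at 10 µM. Response given relative to the 10 nM HU-210 agonist response, in percent. Mean SEM of at least three experiments, each done in duplicate.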
Sequence of Cannabinoid receptor 2 (Homo sapiens) (P34972 whole entry): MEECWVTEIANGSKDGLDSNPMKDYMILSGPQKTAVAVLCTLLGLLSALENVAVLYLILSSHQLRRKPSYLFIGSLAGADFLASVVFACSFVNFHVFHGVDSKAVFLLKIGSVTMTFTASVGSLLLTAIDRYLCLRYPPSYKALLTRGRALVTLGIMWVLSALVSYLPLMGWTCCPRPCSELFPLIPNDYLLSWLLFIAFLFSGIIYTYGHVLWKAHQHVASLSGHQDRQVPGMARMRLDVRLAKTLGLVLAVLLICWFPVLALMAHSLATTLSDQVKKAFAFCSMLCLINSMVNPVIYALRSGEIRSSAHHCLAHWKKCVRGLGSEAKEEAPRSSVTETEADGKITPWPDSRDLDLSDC

For test [3] the target is unchanged. Nature of the test: Agonist activity at human recombinant cannabinoid CB2 receptor expressed in CHO cells by [35S]GTPgammaS binding assay relative to HU-210. In kind it is functional, cell-based. The procedure, abridged: (§1)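 hCB2 [35S]GTPγS binding concentration–response curves, run only for ligands giving over 50% relative activity at 10 µM. logEC50 and Emax come from nonlinear regression fitted to a sigmoidal concentration–response equation. Emax is given as percent of the 10 nM HU-210 response. Mean SEM of at least three experiments in duplicate.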

Test [4] shares this target. The experiment in a line: Agonist activity at human recombinant cannabinoid CB2 receptor expressed in CHO cells by [35S]GTPgammaS binding assay. In kind it is functional, cell-based. An outline of the steps:
as §1

The target in test [5] is Cannabinoid receptor 1 (Rattus norvegicus) (UniProt P20272). The experiment in a line: Antagonist activity at rat cannabinoid CB1 receptor in Wistar rat cerebellar membranes by [35S]GTPgammaS binding assay. The following applies: Cerebellum, Membrane. It is filed as functional, cell membranes. The procedure, abridged: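 Non-recombinant rat cerebellar membrane fractions, [35S]GTPγS binding. Compounds screened at a single concentration for their ability to antagonise the response to 10 nM HU-210 agonist.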
Sequence of Cannabinoid receptor 1 (Rattus norvegicus) (P20272 whole entry): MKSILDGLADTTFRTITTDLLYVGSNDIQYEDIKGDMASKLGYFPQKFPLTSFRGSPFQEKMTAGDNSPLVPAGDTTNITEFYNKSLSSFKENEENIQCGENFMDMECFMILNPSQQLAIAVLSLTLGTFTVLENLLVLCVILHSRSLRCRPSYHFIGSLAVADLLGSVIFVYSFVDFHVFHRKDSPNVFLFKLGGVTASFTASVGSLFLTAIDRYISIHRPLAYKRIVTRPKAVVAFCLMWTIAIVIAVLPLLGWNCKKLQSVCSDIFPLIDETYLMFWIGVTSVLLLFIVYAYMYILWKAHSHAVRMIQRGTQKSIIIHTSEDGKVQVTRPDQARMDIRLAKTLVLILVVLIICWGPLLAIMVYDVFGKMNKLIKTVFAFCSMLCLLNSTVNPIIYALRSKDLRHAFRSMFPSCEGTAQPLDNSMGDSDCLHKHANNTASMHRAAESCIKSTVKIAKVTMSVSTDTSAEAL

For the compound `c1ccc(Sc2nccc3ccccc23)cc1`, the outcome in test [1] was inactive. The Activity in test [2] stood at 33%.

Take `FC(F)(F)c1cccc(Nc2nccc3ccccc23)c1`: the maximal effect (Emax) in test [3] was 124%. Besides, the result in test [1] was inactive. In test [2], the Activity stood at 102%. The pEC50 in test [4] was 5.8.

For `FC(F)(F)c1ccc(Nc2ccc3ccccc3n2)cc1`, the result in test [1] was inactive. Besides, the Activity in test [2] was determined as 48%.

Consider `COc1ccc(Nc2ccc3ccccc3n2)cc1`, for which the Emax in test [3] was determined as 51%. The result in test [1] was inactive. For the same compound, the Activity in test [2] stood at 49%. Moreover, the pEC50 in test [4] is 5.7.

`O=C(NCc1ccccc1)c1cnc(Nc2cccc(C(F)(F)F)c2)c2ccccc12`: in test [1], the result was inactive. Further, the Activity in test [2] was 21%.

For `COC(=O)c1cc2ccccc2c(Nc2cccc(C(F)(F)F)c2)n1`, the result in test [1] was inactive. Besides, the Activity in test [2] stood at 4%.

In the case of `Clc1ccccc1Nc1ccc2ccccc2n1`, in test [3], the Emax is 91%. Moreover, the result in test [1] was inactive. Moreover, the Activity in test [2] turned out to be 56%. Also, the pEC50 in test [4] came to 5.2.

In the case of `c1ccc2nc(N3CCCCC3)ccc2c1`, in test [1], the result was inactive. The Activity in test [2] was 10%.

On to `Clc1cccc(Nc2ccc3ccccc3n2)c1`, for which the Emax in test [3] worked out at 70%. The result in test [1] was inactive. The Activity in test [2] stood at 58%. The pEC50 in test [4] came to 5.6.

Consider `FC(F)(F)c1cccc(Nc2ncc3ccccc3n2)c1`, for which, in test [3], the Emax was found to be 67%. The outcome in test [1] was inactive. For the same compound, the Activity in test [2] worked out at 53%. Besides, the pEC50 in test [4] came out at 5.5.

As for `c1ccc(Oc2cnc3ccccc3c2)cc1`, the result in test [1] was inactive. Also, in test [2], the Activity was determined as 17%.

Take `c1ccc(Sc2cnc3ccccc3c2)cc1`: the outcome in test [1] was inactive. Besides, in test [2], the Activity turned out to be 13%.

Take `FC(F)(F)c1cccc(Nc2ccnc3ccccc23)c1`: in test [3], the Emax worked out at 58%. Further, the result in test [1] was inactive. Also, the Activity in test [2] is 50%. Besides, the pEC50 in test [4] came out at 5.5.

Take `FC(F)(F)c1cccc(Nc2cnc3ccccc3n2)c1`: in test [3], the Emax was determined as 69%. The result in test [1] was inactive. For the same compound, the Activity in test [2] came out at 52%. Further, the pEC50 in test [4] is 5.4.

As for `c1ccc(Cc2ccccc2Nc2ccc3ccccc3n2)cc1`, the result in test [1] was inactive. Also, in test [2], the Activity amounted to 18%.

Regarding `FC(F)(F)c1cccc(Nc2ccc3ccccc3n2)c1`, the Emax in test [3] stood at 65%. Also, the outcome in test [1] was inactive. Further, in test [2], the Activity amounted to 64%. In test [4], the pEC50 came out at 5.9.

Turning to `Clc1ccc(Nc2ccc3ccccc3n2)cc1`, the Emax in test [3] worked out at 80%. In test [1], the outcome was inactive. Further, the Activity in test [2] is 75%. The pEC50 in test [4] worked out at 5.7.

As to `CCCCCCNc1ccc2ccccc2n1`, the result in test [1] was inactive. Moreover, the Activity in test [2] worked out at 10%.

As for `FC(F)(F)c1ccc(Nc2nccc3ccccc23)cc1`, in test [1], the outcome was inactive. In test [2], the Activity worked out at 25%.

For the compound `COc1cccc(Nc2ccc3ccccc3n2)c1`, the Emax in test [3] came out at 61%. Also, the outcome in test [1] was inactive. For the same compound, in test [2], the Activity was 50%. In addition, the pEC50 in test [4] came out at 5.6.

With `c1ccc(Nc2ccc3ccccc3n2)cc1`, the result in test [1] was inactive. For the same compound, the Activity in test [2] was 39%.

Take `c1ccc(Nc2cnc3ccccc3n2)cc1`: the result in test [1] was inactive. Also, the Activity in test [2] turned out to be 30%.

On to `N#Cc1cccc(Nc2ccc3ccccc3n2)c1`, for which the result in test [1] was inactive. Moreover, in test [2], the Activity is 25%.

`COc1cc(C(F)(F)F)ccc1Nc1ccc2ccccc2n1`: the outcome in test [1] was inactive. The Activity in test [2] is 33%.

In the case of `O=C(NC1CCCCC1)c1cnc(Nc2cccc(C(F)(F)F)c2)c2ccccc12`, the Emax in test [3] came out at 73%. Moreover, the result in test [1] was inactive. Further, in test [2], the Activity amounted to 54%. In addition, the pEC50 in test [4] worked out at 5.7.

With `c1ccc(Oc2nccc3ccccc23)cc1`, the result in test [1] was inactive. For the same compound, the Activity in test [2] turned out to be 31%.

Consider `COc1ccccc1NC(=O)c1cnc(Nc2cccc(C(F)(F)F)c2)c2ccccc12`, for which the result in test [1] was inactive. Also, in test [2], the Activity stood at 1%.

With `c1ccc2nc(NC3CCCCC3)ccc2c1`, the Emax in test [3] amounted to 88%. The outcome in test [1] was inactive. Moreover, in test [2], the Activity came out at 57%. Moreover, the pEC50 in test [4] was 5.2.

Turning to `c1ccc2nc(NCC3CCCCC3)ccc2c1`, the result in test [1] was inactive. The Activity in test [2] worked out at 44%.

On to `OCCc1ccc(Nc2ccc3ccccc3n2)cc1`, for which the outcome in test [1] was inactive. In addition, the Activity in test [2] is 20%.

Turning to `O=C(NC1CCCCC1)c1cc2ccccc2c(Nc2cccc(C(F)(F)F)c2)n1`, the outcome in test [1] was inactive. Besides, the Activity in test [2] is 13%.

On to `COc1ccccc1Nc1ccc2ccccc2n1`, for which, in test [3], the Emax is 102%. Besides, the result in test [1] was inactive. Besides, the Activity in test [2] was found to be 69%. In test [4], the pEC50 was 5.3.

For the compound `CCOC(=O)c1ccc(Nc2ccc3ccccc3n2)cc1`, the outcome in test [1] was inactive. For the same compound, in test [2], the Activity worked out at 3%.

As to `CN(C)c1ccc(Nc2ccc3ccccc3n2)cc1`, the outcome in test [1] was inactive. Besides, in test [2], the Activity came out at 20%.

Regarding `c1ccc(Nc2ncc3ccccc3n2)cc1`, in test [1], the result was inactive. In addition, in test [2], the Activity worked out at 38%.

Turning to `c1ccc(Nc2ccnc3ccccc23)cc1`, the result in test [1] was inactive. Also, the Activity in test [2] was found to be 9%.

Regarding `FC(F)(F)c1cccc(Nc2ncnc3ccccc23)c1`, the Emax in test [3] amounted to 79%. In test [1], the result was inactive. Besides, in test [2], the Activity turned out to be 68%. The pEC50 in test [4] was determined as 5.6.

With `c1ccc(Sc2ccc3ccccc3n2)cc1`, the Emax in test [3] was 61%. In addition, the result in test [1] was inactive. Also, the Activity in test [2] was 47%. Further, the pEC50 in test [4] was found to be 5.4.

For the compound `O=C(c1cnc(Nc2cccc(C(F)(F)F)c2)c2ccccc12)N1CCOCC1`, the Emax in test [3] was determined as 75%. This compound also had a logEC50 in test [5] of 5. Besides, the Activity in test [2] came to 76%. The pEC50 in test [4] is 7.8.

`c1ccc(Nc2nccc3ccccc23)cc1`: in test [1], the outcome was inactive. Moreover, the Activity in test [2] turned out to be 7%.

For the compound `FC(F)(F)c1ccccc1Nc1nccc2ccccc12`, the result in test [1] was inactive. In addition, the Activity in test [2] came out at 43%.

For the compound `O=C(NCC1CCCCC1)c1cnc(Nc2cccc(C(F)(F)F)c2)c2ccccc12`, in test [3], the Emax stood at 67%. The result in test [1] was inactive. Besides, the Activity in test [2] amounted to 58%. The pEC50 in test [4] was determined as 5.8.

In the case of `Oc1ccc(Nc2ccc3ccccc3n2)cc1`, the result in test [1] was inactive. Further, in test [2], the Activity stood at 8%.

In the case of `c1ccc2nc(NC3CCCC3)ccc2c1`, the result in test [1] was inactive. Besides, the Activity in test [2] was 22%.

For the compound `O=C(NCC1CCCCC1)c1cc2ccccc2c(Nc2cccc(C(F)(F)F)c2)n1`, the outcome in test [1] was inactive. Also, the Activity in test [2] was -2%.

As to `c1ccc(CNc2ccc3ccccc3n2)cc1`, the result in test [1] was inactive. Besides, in test [2], the Activity came out at 20%.

For `Brc1cccc(Nc2ccc3ccccc3n2)c1`, the Emax in test [3] was 69%. Moreover, the result in test [1] was inactive. In addition, the Activity in test [2] turned out to be 64%. Moreover, the pEC50 in test [4] was determined as 5.7.

With `c1ccc2nc(N3CCOCC3)ccc2c1`, the outcome in test [1] was inactive. Also, the Activity in test [2] was found to be 7%.

In the case of `FC(F)(F)c1ccccc1Nc1ccc2ccccc2n1`, the Emax in test [3] was found to be 103%. Further, the result in test [1] was inactive. Moreover, the Activity in test [2] was 63%. For the same compound, in test [4], the pEC50 was determined as 5.2.

As to `c1ccc(Nc2ncnc3ccccc23)cc1`, the outcome in test [1] was inactive. The Activity in test [2] stood at 10%.

Turning to `O=C(NCc1ccccc1)c1cc2ccccc2c(Nc2cccc(C(F)(F)F)c2)n1`, the outcome in test [1] was inactive. The Activity in test [2] stood at 0%.

Broadly, the Emax is the maximal effect, on the per cent scale that the assay sets. One may read the pEC50 as the EC50 on a negative log10 scale, so that one unit is a factor of ten.
